Reference: ChEMBL document CHEMBL1149254, “The discovery of orally active triaminotriazine aniline amides as inhibitors of p38 MAP kinase” (J Med Chem, 2004)
Each block holds one compound with its values, some of them ahead of it. The source made the active and inactive calls. The rule behind the calls is not given here.

Experiments:
[1] = target: Mitogen-activated protein kinase 14 (Homo sapiens, UniProt Q16539); experiment: Inhibition of human p38-alpha expressed in Escherichia coli
THP-1 = experiment: Inhibition of LPS-induced TNFalpha production in human THP1 cells by ELISA; format: functional, cell-based
In short: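 THP-1 cells grown in RPMI 1640 with 10% FBS, 40000 cells/well. Compound or vehicle was added (1% DMSO final), then LPS at 1 μg/mL final. Cells were incubated overnight at 37 °C, 5% CO2. TNF in the supernatant was measured by sandwich ELISA: anti-human TNF capture, biotinylated polyclonal detection, streptavidin-peroxidase read-out.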

Mus musculus [2] = experiment: Inhibition of LPS-induced TNFalpha release in BALB/c mouse at 5 mg/kg, po after 90 mins; format: functional, organism-based; parameters: dose 5 mg/kg
In short: (§1)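 Female BALB/c mice, 6–8 weeks old. Compound in 100% PEG 300 given by oral gavage 30 min before ip LPS (0.1 mL of 10 μg/mL in PBS). Blood was taken 90 min after LPS and serum TNF-α measured by ELISA. Mean ± SD, n = 8 mice per group.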

Mus musculus [3] = experiment: Inhibition of LPS-induced TNFalpha release in po dosed BALB/c mouse after 90 mins; format: functional; settings: 1.5 h; in short: as §1
PBMC = experiment: Inhibition of LPS-induced TNFalpha production in human PBMC by ELISA; format: functional, cell-based
In short: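 PBMC from healthy donors, isolated on ficoll, plated at 1×10^6 cells/mL in RPMI with 10% FBS. Compound was preincubated for 30 min, then cells were stimulated with 25 ng/mL LPS (final) for 6 h at 37 °C, 5% CO2. Supernatant TNF-α was measured by ELISA.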

[4] = Cytotoxicity against phytohemagglutininin-stimulated human T blast cells at 30 uM after 24 hrs relative to control; format: cell-based; settings: t-cell
In short: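 PBMC T cells (1.25×10^6/mL) stimulated with 5 μg/mL PHA for 4 days to give dividing blasts. Blasts at 1.5×10^6/mL were exposed to 30 μM compound in RPMI with 10% FBS and 0.003% DMSO final, for 24 h at 37 °C, 5% CO2. Viability was read as metabolic activity by AlamarBlue and expressed relative to control.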

Mus musculus [5] = experiment: Inhibition of LPS-induced TNFalpha release in BALB/c mouse administered at 10 mg/kg before 30 mins of LPS challenge; format: functional, organism-based; parameters: dose 10 mg/kg
In short: (§2)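 BALB/c mouse LPS-TNF model. Compound was given at 10 mpk at time points from 30 min to 10 h before LPS challenge, and TNF suppression was assessed at each pretreatment interval.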

Mus musculus [6] = experiment: Inhibition of LPS-induced TNFalpha release in BALB/c mouse administered at 10 mg/kg before 2 hrs of LPS challenge; format: functional, organism-based; parameters: dose 10 mg/kg; in short: as §2
[7] = target: Mitogen-activated protein kinase 11 (Homo sapiens, UniProt Q15759); experiment: Inhibition of human p38beta
[8] = target: T1, Inhibitor of nuclear factor kappa-B kinase subunit beta (Homo sapiens, UniProt O14920); experiment: Inhibition of human IKK2beta
T1 sequence (O14920 whole entry): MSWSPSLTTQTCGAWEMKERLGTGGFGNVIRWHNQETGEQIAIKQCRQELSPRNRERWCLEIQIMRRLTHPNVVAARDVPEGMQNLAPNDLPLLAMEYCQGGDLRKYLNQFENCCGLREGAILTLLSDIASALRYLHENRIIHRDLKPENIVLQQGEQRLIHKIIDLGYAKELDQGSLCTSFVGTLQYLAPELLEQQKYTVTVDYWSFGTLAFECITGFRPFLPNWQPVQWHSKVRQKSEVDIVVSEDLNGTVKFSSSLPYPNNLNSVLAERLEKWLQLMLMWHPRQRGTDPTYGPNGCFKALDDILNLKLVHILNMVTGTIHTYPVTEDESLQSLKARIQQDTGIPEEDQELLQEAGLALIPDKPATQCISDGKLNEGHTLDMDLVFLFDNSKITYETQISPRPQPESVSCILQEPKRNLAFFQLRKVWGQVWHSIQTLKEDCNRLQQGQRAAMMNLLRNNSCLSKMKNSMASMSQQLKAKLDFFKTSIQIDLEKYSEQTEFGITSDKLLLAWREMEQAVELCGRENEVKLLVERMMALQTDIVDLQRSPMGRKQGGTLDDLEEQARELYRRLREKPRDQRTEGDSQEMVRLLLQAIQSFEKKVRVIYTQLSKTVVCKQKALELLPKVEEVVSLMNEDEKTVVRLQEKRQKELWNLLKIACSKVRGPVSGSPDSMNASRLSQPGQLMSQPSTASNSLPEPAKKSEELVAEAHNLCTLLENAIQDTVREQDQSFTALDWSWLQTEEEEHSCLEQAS

[9] = target: MAP kinase-activated protein kinase 2 (Homo sapiens, UniProt P49137); experiment: Inhibition of MK2
[10] = target: T2, Tyrosine-protein kinase JAK3 (Homo sapiens, UniProt P52333); experiment: Inhibition of JAK3
T2 sequence (P52333 whole entry): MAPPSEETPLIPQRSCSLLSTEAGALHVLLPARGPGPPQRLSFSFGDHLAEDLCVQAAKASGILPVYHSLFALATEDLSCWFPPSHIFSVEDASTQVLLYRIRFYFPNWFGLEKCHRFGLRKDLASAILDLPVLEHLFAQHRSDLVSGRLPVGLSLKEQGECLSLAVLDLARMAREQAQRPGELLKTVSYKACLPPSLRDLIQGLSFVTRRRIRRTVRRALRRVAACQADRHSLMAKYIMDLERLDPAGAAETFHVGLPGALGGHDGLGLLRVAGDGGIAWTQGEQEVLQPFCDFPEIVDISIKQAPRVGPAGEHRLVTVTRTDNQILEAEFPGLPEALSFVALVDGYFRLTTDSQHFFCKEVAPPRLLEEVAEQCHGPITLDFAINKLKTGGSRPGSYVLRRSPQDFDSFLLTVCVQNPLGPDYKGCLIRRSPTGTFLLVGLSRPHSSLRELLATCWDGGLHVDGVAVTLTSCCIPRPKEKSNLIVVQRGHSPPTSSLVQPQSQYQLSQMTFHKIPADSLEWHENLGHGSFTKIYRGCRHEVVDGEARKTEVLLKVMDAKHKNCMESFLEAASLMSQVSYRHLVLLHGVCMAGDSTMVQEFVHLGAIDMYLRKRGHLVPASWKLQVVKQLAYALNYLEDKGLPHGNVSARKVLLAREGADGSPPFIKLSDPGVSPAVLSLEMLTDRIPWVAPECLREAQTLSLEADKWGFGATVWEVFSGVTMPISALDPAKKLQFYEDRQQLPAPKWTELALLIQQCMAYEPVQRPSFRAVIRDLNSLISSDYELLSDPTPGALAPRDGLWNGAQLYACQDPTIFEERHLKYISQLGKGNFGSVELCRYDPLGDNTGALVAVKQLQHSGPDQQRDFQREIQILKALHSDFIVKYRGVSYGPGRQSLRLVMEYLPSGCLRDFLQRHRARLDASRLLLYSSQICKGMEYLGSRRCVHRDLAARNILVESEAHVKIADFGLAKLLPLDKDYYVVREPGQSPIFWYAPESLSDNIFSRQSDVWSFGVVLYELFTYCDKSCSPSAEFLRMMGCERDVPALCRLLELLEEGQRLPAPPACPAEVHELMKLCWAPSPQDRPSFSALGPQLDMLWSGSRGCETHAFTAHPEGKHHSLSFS

[11] = target: Protein kinase C alpha type (Homo sapiens, UniProt P17252); experiment: Inhibition of PKCalpha
[12] = target: Protein kinase C delta type (Homo sapiens, UniProt Q05655); experiment: Inhibition of PKCdelta
[13] = target: cAMP-dependent protein kinase (PKA) (Homo sapiens, UniProt P22694+P17612+P22612); experiment: Inhibition of PKA; format: protein assay
[14] = target: Tyrosine-protein kinase Lck (Homo sapiens, UniProt P06239); experiment: Inhibition of LCK
[15] = target: T3, Tyrosine-protein kinase ZAP-70 (Homo sapiens, UniProt P43403); experiment: Inhibition of Zap70
T3 sequence (P43403 whole entry): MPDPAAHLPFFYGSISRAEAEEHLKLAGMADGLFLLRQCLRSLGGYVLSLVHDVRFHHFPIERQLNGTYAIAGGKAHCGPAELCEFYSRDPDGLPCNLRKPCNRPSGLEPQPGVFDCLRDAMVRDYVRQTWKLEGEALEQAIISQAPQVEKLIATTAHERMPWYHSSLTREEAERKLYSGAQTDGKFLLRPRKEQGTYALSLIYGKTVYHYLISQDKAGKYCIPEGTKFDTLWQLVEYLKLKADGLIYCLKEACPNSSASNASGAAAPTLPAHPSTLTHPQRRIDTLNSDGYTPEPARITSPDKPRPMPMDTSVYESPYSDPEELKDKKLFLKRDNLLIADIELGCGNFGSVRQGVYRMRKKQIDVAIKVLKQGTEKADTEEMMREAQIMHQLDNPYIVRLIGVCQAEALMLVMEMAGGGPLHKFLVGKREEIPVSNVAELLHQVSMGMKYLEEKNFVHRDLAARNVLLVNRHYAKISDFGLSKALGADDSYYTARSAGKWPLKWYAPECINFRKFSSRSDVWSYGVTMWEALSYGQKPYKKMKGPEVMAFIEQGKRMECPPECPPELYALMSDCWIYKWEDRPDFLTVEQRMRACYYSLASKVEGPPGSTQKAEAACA

[16] = target: Vascular endothelial growth factor receptor 2 (Homo sapiens, UniProt P35968); experiment: Inhibition of KDR
[17] = Metabolic stability in mouse liver microsomes; format: ADME, Microsome
Liver microsomes = experiment: Metabolic stability in human liver microsomes; format: ADME, Microsome
[18] = Clearance in mouse; format: ADME, organism-based; settings: in vivo
[19] = Half life in mouse; format: ADME, organism-based; settings: in vivo
[20] = Bioavailability in mouse; format: ADME, organism-based; settings: in vivo
Rattus norvegicus = experiment: Suppression of paw swelling in adjuvant arthritis Lewis rat model at 50 mg/kg, po BID

Mitogen-activated protein kinase 14, sequence (Q16539 whole entry): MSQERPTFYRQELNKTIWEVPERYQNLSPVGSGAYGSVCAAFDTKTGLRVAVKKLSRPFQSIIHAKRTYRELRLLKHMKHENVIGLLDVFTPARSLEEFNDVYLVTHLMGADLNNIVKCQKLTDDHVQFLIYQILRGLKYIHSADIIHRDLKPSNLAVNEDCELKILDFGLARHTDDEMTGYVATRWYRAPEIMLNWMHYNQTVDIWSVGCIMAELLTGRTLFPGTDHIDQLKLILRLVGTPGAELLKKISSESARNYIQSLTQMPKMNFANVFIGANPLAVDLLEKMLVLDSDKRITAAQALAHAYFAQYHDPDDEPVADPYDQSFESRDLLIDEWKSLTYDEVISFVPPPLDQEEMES
Vascular endothelial growth factor receptor 2, sequence (P35968 whole entry): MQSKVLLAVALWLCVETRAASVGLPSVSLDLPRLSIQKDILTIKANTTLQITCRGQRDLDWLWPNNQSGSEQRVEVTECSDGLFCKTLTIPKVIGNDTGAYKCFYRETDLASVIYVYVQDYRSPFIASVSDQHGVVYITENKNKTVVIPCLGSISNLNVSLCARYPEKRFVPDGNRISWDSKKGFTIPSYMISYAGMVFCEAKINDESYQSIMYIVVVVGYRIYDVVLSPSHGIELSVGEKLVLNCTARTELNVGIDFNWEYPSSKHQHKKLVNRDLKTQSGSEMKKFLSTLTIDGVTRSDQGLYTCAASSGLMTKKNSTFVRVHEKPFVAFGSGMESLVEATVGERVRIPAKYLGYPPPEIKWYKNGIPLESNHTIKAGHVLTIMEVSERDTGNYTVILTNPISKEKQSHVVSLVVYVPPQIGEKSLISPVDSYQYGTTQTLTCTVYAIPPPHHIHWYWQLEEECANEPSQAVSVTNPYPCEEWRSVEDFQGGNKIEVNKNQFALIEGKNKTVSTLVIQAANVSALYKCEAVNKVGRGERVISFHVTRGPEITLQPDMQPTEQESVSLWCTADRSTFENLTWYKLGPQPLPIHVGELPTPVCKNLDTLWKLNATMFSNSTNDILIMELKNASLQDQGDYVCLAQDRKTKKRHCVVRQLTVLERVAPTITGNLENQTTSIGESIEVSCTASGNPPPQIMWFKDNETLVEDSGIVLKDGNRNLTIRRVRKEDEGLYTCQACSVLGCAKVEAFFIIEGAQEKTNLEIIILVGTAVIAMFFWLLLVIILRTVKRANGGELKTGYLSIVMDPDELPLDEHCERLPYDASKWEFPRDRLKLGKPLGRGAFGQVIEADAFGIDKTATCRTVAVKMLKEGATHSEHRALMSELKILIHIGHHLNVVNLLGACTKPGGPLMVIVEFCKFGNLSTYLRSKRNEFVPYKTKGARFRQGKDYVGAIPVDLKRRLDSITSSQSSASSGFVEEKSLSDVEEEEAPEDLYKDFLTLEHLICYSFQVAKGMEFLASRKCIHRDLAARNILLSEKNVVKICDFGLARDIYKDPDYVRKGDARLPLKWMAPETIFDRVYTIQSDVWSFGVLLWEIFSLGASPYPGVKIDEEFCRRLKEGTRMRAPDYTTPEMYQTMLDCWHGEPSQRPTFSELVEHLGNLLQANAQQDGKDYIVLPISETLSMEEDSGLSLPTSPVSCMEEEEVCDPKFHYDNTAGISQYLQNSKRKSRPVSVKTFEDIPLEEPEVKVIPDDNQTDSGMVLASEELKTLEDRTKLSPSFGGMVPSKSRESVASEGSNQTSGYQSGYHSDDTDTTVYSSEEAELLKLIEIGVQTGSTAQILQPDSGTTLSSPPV
Mitogen-activated protein kinase 11, sequence (Q15759 whole entry): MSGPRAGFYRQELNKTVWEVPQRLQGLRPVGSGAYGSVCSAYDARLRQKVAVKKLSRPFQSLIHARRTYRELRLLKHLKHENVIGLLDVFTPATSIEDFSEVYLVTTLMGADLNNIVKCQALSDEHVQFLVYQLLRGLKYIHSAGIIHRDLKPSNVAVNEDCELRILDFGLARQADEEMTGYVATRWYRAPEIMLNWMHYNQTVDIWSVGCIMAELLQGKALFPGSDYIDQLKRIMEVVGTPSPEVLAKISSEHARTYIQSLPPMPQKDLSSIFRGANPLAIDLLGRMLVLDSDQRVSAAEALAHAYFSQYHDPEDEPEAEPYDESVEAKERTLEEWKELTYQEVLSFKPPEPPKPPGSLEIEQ
MAP kinase-activated protein kinase 2, sequence (P49137 whole entry): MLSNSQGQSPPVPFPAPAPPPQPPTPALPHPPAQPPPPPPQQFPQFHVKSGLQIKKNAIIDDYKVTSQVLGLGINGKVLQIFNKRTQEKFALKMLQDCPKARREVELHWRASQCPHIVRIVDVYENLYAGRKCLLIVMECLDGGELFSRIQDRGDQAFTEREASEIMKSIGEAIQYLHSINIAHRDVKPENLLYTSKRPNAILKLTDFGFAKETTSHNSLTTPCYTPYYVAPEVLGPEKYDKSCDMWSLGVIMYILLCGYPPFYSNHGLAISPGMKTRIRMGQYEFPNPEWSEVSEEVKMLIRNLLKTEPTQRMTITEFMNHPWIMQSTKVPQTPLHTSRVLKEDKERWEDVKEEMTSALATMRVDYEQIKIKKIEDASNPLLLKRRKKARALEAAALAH
Protein kinase C delta type, sequence (Q05655 whole entry): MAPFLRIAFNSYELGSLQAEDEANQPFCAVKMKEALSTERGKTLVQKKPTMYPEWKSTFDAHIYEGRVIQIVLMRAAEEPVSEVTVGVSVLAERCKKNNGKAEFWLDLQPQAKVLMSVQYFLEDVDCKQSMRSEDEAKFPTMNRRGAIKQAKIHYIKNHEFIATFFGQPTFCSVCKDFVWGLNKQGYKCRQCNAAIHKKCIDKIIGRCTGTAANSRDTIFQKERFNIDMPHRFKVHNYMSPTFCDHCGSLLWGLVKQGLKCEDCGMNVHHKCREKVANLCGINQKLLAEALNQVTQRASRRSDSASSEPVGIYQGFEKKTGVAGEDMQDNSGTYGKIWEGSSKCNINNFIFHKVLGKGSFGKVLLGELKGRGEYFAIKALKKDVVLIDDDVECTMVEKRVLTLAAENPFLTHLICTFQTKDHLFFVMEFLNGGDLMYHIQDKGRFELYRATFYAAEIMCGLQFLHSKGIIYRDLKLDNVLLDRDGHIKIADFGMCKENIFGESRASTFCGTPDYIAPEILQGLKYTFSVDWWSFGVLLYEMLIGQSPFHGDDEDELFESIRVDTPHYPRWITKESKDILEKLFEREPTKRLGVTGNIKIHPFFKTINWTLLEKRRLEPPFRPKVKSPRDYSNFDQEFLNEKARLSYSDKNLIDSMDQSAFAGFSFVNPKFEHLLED
Tyrosine-protein kinase Lck, sequence (P06239 whole entry): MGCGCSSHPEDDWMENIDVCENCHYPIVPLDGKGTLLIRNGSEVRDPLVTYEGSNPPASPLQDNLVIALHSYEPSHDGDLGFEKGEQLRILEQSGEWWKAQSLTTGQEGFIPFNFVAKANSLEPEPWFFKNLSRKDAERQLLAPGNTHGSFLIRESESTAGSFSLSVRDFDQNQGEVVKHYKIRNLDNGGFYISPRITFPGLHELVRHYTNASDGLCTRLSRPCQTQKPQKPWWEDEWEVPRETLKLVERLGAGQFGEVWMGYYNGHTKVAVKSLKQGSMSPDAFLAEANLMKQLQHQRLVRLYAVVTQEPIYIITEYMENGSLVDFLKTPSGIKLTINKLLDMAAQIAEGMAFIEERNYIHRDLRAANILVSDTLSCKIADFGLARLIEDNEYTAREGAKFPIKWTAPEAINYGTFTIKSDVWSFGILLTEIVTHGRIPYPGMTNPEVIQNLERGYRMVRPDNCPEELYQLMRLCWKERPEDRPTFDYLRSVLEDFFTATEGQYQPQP

Structure (SMILES): Cc1ccc(C(N)=O)cc1Nc1nc(NCC(C)C)nc(N[C@H]2CCNC2)n1
- IC50 [1]: 0.073 µM
- IC50 (THP-1): > 5 µM

Structure (SMILES): Cc1ccc(C(N)=O)cc1Nc1nc(N[C@H]2CCNC2)nc(N(C)CC(C)C)n1
- IC50 [1]: 0.028 µM
- IC50 (THP-1): 0.325 µM

Structure (SMILES): CCNC(=O)c1ccc(C)c(Nc2nc(N[C@H]3CCNC3)nc(N(C)CC(C)(C)C)n2)c1
- IC50 [1]: 0.031 µM
- IC50 (THP-1): 0.14 µM

Structure (SMILES): Cc1ccc(C(=O)NCc2ccccc2)cc1Nc1nc(N[C@H]2CCNC2)nc(N(C)CC(C)(C)C)n1
- IC50 [1]: 0.064 µM
- IC50 (THP-1): 0.085 µM

Structure (SMILES): Cc1ccc(C(N)=O)cc1Nc1nc(N[C@H]2CCNC2)nc(N(C)CC(C)c2ccccc2)n1 (some centres undefined)
- IC50 [1]: 0.084 µM
- IC50 (THP-1): 2.6 µM

Structure (SMILES): Cc1ccc(C(N)=O)cc1Nc1nc(N[C@H]2CCNC2)nc(N(C)CC(C)(C)C)n1
- IC50 [1]: 0.024 µM
- IC50 (THP-1): 0.167 µM

Continued by falling IC50 [1], values first:

- IC50 [1]: 0.346 µM
- IC50 (THP-1): > 0.25 µM
Structure (SMILES): COC(=O)c1ccc(C)c(Nc2nc(N[C@H]3CCNC3)nc(N(C)CC(C)(C)C)n2)c1

- IC50 [1]: 0.057 µM
- IC50 (THP-1): 0.158 µM
Structure (SMILES): CONC(=O)c1ccc(C)c(Nc2nc(N(C)CC(C)(C)C)nc(N3CCN(C)CC3)n2)c1

- IC50 [1]: 0.052 µM
- IC50 (THP-1): 0.131 µM
Structure (SMILES): CONC(=O)c1ccc(C)c(Nc2nc(N(C)CC(C)(C)C)nc(N3CCCNCC3)n2)c1

- IC50 [1]: 0.044 µM
- IC50 (THP-1): 0.085 µM
- IC50 [7]: 0.022 µM
- IC50 [8]: > 10 µM
- IC50 [9]: > 10 µM
- IC50 [10]: > 10 µM
- IC50 [11]: > 10 µM
- IC50 [12]: > 10 µM
- IC50 [13]: > 10 µM
- IC50 [14]: > 10 µM
- IC50 [15]: > 50 µM
- IC50 [16]: > 10 µM
- Stability [17]: 0.8 nmol/mg/min
- Stability (Liver microsomes): 0.2 nmol/mg/min
- clearance [18]: 6.4 L/h/kg
- half-life [19]: 42 min
- bioavailability [20]: 8%
Structure (SMILES): CONC(=O)c1ccc(C)c(Nc2nc(N(C)CC(C)(C)C)nc(N3CCCN(C)CC3)n2)c1
- Activity (Mus musculus [2]): Active
- ED50 (Mus musculus [3]): 3 mg/kg
- IC50 (PBMC): 0.0046 µM
- Activity [4]: 70%
- Activity (Mus musculus [5]): Active
- Activity (Mus musculus [6]): Active
- Activity (Rattus norvegicus): 50%

- IC50 [1]: 0.018 µM
- IC50 (THP-1): 0.12 µM
Structure (SMILES): CONC(=O)c1ccc(C)c(Nc2nc(N(C)CC(C)(C)C)nc(N3CCNCC3)n2)c1
